ChEMBL document CHEMBL1687847, “Three residues in HIV-1 matrix contribute to protease inhibitor susceptibility and replication capacity” (2011)
Active and inactive are the calls of the source. The rule behind the calls is not given here.

Tests used:
[1] = test system: Human immunodeficiency virus 1; assay: Antiviral activity against HIV1 harboring wild type 8.9NSX with mutant amino acid 116 insertion infected in HEK293T cells assessed as inhibition of viral replication after 48 hrs by luciferase assay; assay type: functional, organism-based; details: HEK-293T
Summary of the method: (§1)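 Resistance vectors were made by cotransfecting HEK293T cells with a p8.9NSX-derived gag-pol vector carrying the matrix/protease variant, a VSV-G plasmid and a firefly luciferase plasmid. At 16 h, producer cells were reseeded in graded PI concentrations, and vectors were harvested 24 h later to infect fresh HEK293T cells. Luciferase was read 48 h postinfection relative to no-drug controls. EC50 came from linear regression, expressed as fold change versus WT subtype B p8.9NSX, mean of ≥2 experiments.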

[2] = test system: Human immunodeficiency virus 1; assay: Antiviral activity against HIV1 harboring mutant protease with matrix A81T mutant infected in HEK293T cells assessed as inhibition of viral replication after 48 hrs by luciferase assay; assay type: functional, organism-based; details: HEK-293T; summary of the method: as §1
[3] = test system: Human immunodeficiency virus 1; assay: Antiviral activity against HIV1 harboring wild type 8.9NSX with gag T81A mutant infected in HEK293T cells assessed as inhibition of viral replication after 48 hrs by luciferase assay; assay type: functional, organism-based; details: HEK-293T; summary of the method: as §1
[4] = test system: Human immunodeficiency virus 1; assay: Antiviral activity against HIV1 harboring mutant protease with matrix K76R mutant infected in HEK293T cells assessed as inhibition of viral replication after 48 hrs by luciferase assay; assay type: functional, organism-based; details: HEK-293T; summary of the method: as §1
[5] = test system: Human immunodeficiency virus 1; assay: Antiviral activity against HIV1 harboring mutant protease with matrix Y79F mutant infected in HEK293T cells assessed as inhibition of viral replication after 48 hrs by luciferase assay; assay type: functional, organism-based; details: HEK-293T; summary of the method: as §1
[6] = test system: Human immunodeficiency virus 1; assay: Antiviral activity against 8gpNS with amino acid 116 insertion removed HIV1 infected in HEK293T cells assessed as inhibition of viral replication after 48 hrs by luciferase assay; assay type: functional, organism-based; details: HEK-293T; summary of the method: as §1
[7] = test system: Human immunodeficiency virus 1; assay: Ratio of EC50 for HIV1 harboring HIV1 harboring wild type 8.9NSX with gag […] and T81A mutant to EC50 for wild type HIV1; assay type: functional; summary of the method: as §1

| SMILES | inhibition [1] | inhibition [2] | inhibition [3] | inhibition [4] | inhibition [5] | inhibition [6] | Ratio EC50 [7] |
| --- | --- | --- | --- | --- | --- | --- | --- |
| COC(=O)N[C@H](C(=O)N[C@@H](Cc1ccccc1)[C@@H](O)CN(Cc1ccc(-c2ccccn2)cc1)NC(=O)[C@@H](NC(=O)OC)C(C)(C)C)C(C)(C)C | inactive | inactive | inactive | inactive | inactive | inactive | – |
| CC(C)CN(C[C@@H](O)[C@H](Cc1ccccc1)NC(=O)O[C@H]1CCOC1)S(=O)(=O)c1ccc(N)cc1 [AMPRENAVIR] | inactive | inactive | inactive | inactive | inactive | inactive | 3 |
| CC(C)CN(C[C@@H](O)[C@H](Cc1ccccc1)NC(=O)O[C@H]1CO[C@H]2OCC[C@H]21)S(=O)(=O)c1ccc(N)cc1 [DARUNAVIR] | inactive | – | – | – | – | inactive | 3 |
| CC(C)(C)NC(=O)[C@@H]1CN(Cc2cccnc2)CCN1C[C@@H](O)C[C@@H](Cc1ccccc1)C(=O)N[C@H]1c2ccccc2C[C@H]1O.O [INDINAVIR] | inactive | inactive | – | inactive | inactive | inactive | 3 |
| Cc1cccc(C)c1OCC(=O)N[C@@H](Cc1ccccc1)[C@@H](O)C[C@H](Cc1ccccc1)NC(=O)[C@H](C(C)C)N1CCCNC1=O [LOPINAVIR] | inactive | inactive | – | inactive | inactive | inactive | 3 |
| Cc1c(O)cccc1C(=O)N[C@@H](CSc1ccccc1)[C@H](O)CN1C[C@H]2CCCC[C@H]2C[C@H]1C(=O)NC(C)(C)C [NELFINAVIR] | inactive | inactive | inactive | inactive | inactive | inactive | 3 |
| CC(C)(C)NC(=O)[C@@H]1C[C@@H]2CCCC[C@@H]2CN1C[C@@H](O)[C@H](Cc1ccccc1)NC(=O)[C@H](CC(N)=O)NC(=O)c1ccc2ccccc2n1 [SAQUINAVIR] | inactive | – | – | – | – | inactive | 3 |
| CCC[C@@]1(CCc2ccccc2)CC(O)=C([C@H](CC)c2cccc(NS(=O)(=O)c3ccc(C(F)(F)F)cn3)c2)C(=O)O1 [TIPRANAVIR] | inactive | – | – | – | – | inactive | 3 |
